Activity calls are given as the source filed them. No cut-off for these calls is given here. Where a SMILES comes first, the peptide text is derived from it.
Columns and labels:
CRL-2573 [1] = assay: Inhibition of high glucose-induced IL-6 secretion in rat CRL-2573 cells at 10 uM after 24 hrs by ELISA; format: functional, cell-based
Summary of the method: (§1)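 Rat mesangial cells (CRL-2573) grown in DMEM with 5.6 mM D-glucose (pH 7.4), 20% FCS, penicillin/streptomycin, 10 mM HEPES. At 80% confluence, growth arrested in 0.5% FCS for 24 h. Pretreated 1 h with compound (1 or 10 μM), then high glucose 24 h. Supernatant analyte quantified by sandwich ELISA, normalized to total cell protein (BCA).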

CRL-2573 [2] = assay: Inhibition of high glucose-induced CCL2 secretion in rat CRL-2573 cells at 10 uM after 24 hrs by ELISA; format: functional, cell-based; summary of the method: as §1
CRL-2573 [3] = assay: Inhibition of high glucose-induced collagen-4 secretion in rat CRL-2573 cells at 10 uM after 24 hrs by ELISA; format: functional, cell-based; summary of the method: as §1
RAW264.7 = assay: Inhibition of LPS-induced nitric oxide production in […] cells at 25 uM; format: functional, cell-based
[4] = Cytotoxicity in rat CRL-2573 cells at 10 uM after 24 hrs by trypan blue exclusion assay; format: cell-based; details: crl-2573, 24 h
CRL-2573 [5] = assay: Antioxidant activity against high glucose-induced intracellular ROS production in rat CRL-2573 cells assessed as carboxymethyl-H2-dichlorofluorescein diacetate conversion to 2',7'-dichlorofluorescein at 1 to 10 uM preincubated for 1 hr prior to high glucose challenge by flow cytometer; format: functional, cell-based
Summary of the method: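 Rat mesangial cells cultured and growth-arrested as for secretion assays. Exposed to 5.6 mM (normal) or 25 mM (high) D-glucose for up to 24 h, with or without compound preincubation. Intracellular ROS then measured.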

CRL-2573 [6] = assay: Inhibition of high glucose-induced collagen-1 secretion in rat CRL-2573 cells at 10 uM after 24 hrs by ELISA; format: functional, cell-based; summary of the method: as §1
CRL-2573 [7] = assay: Antioxidant activity against high glucose-induced intracellular superoxide ion production in rat CRL-2573 cells at 1 to 10 uM measured every minute for 30 mins by lucigenin-enhanced chemiluminescence assay in presence of NADPH; format: functional, cell-based
Summary of the method: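 Homogenates of cultured rat mesangial cells (100 μg/well) assayed by lucigenin-enhanced chemiluminescence. Dark-adapted lucigenin (5 μM) with or without NADPH (100 μM) added immediately before reading. Signal recorded every minute for 30 min.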

Structure (SMILES)	inhibition (CRL-2573 [1])	inhibition (CRL-2573 [2])	inhibition (CRL-2573 [3])	inhibition (RAW264.7)	Activity [4]	Activity (CRL-2573 [5])	inhibition (CRL-2573 [6])	Activity (CRL-2573 [7])
COC1CCC(=O)N1[C@@H]1C=C(COC(=O)c2ccc[nH]2)CO1 (some centres undefined)	Active	Active	Active	–	–	–	–	–
CC(C)C[C@@H]1NC(=O)CNC(=O)[C@H](C)NC(=O)[C@@H]2CCCN2C(=O)[C@@H]2CCCN2C(=O)[C@H](Cc2ccccc2)NC(=O)[C@H]([C@@H](C)O)NC(=O)[C@H](C)NC1=O (HELM PEPTIDE1{A.G.L.A.T.F.P.P}$PEPTIDE1,PEPTIDE1,1:R1-8:R2$$$V2.0)	Active	Active	Active	inactive	Non-toxic	Active	Active	Active
CC(C)C[C@@H]1NC(=O)CNC(=O)[C@H](C(C)C)NC(=O)[C@@H]2CCCN2C(=O)[C@H](Cc2ccccc2)NC(=O)[C@H]([C@@H](C)O)NC(=O)[C@@H]2CCCN2C(=O)[C@H]([C@@H](C)O)NC1=O (HELM PEPTIDE1{F.P.V.G.L.T.P.T}$PEPTIDE1,PEPTIDE1,1:R1-8:R2$$$V2.0)	Active	Active	Active	–	–	–	–	–
